T cruzi growth-1 – inhibitors of T. cruzi proliferation; T. cruzi beta-gal in NIH3T3, GalScreen luminescence, 90 h; inhibition, % at 8.34 µM; actives 5.9% (n = 77,000);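 active means mean inhibition above about 93%, with at least 55% of replicates each passing it, limit read from the data, passing the limit was not always enough; inconclusive means only one of those two conditions holds; inactive means neither condition holds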
KDM4C inh – blocks human GASC-1 (KDM4C) demethylase activity; actives 0.15% (n = 96,000); inhibition, % at 12.5 µM; GST-KDM4C 2-372, H3K9me3 peptide, LANCE TR-FRET; Q9H3R0;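 active means mean replicate inhibition above about 25%, with at least 55% of replicates also reaching it, limit read from the data, passing the limit was not always enough; inconclusive means only one of those two conditions met; inactive means neither condition met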
Target sequence (Q9H3R0 2-372 limits assumed): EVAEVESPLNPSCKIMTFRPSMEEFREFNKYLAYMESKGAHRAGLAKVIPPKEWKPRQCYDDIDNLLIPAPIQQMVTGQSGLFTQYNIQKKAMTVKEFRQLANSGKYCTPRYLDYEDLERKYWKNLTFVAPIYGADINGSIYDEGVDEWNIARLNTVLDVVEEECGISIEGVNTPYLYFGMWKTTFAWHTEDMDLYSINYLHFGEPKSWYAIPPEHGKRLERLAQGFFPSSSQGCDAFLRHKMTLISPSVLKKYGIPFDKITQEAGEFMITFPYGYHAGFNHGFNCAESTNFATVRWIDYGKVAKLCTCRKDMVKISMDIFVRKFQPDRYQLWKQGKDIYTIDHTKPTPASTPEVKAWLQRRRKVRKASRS
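System: N-terminal GST-fused human GASC-1 (KDM4C) fragment, residues 2-372; amount: enzyme final amount 10 nM; incubation: reaction 30 min RT, detection step 1 h RT; medium: HEPES buffer, pH 7.5, plus ascorbate; technique: LANCE TR-FRET, Eu antibody, ULight-streptavidin, EDTA, ex 340 nm, em 618/671 nm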
IDH1 mut inh – inhibitors of human IDH1 R132H; inhibition, % at 10 µM; AID 624101; O75874; IDH1 R132H reductase, diaphorase/resazurin fluorescence, 60 min; actives 0.18% (n = 70,000); in the data active means inhibition above about 34%; inconclusive means no clear call, values can overlap the other calls; inactive means below about 11%
Pf Dd2 growth – blocks growth of Plasmodium falciparum Dd2 parasites; P. falciparum Dd2 growth, SYBR Green, 72 h; active compounds read low; activity change, % at 10 µM; actives 2.3% (n = 94,000); in the data active means activity change below about -80%; inconclusive means no clear call, values can overlap the other calls
T cruzi growth-2 – Trypanosoma cruzi proliferation inhibition. shares compounds with T cruzi growth-1. actives 72% (n = 5,600). T. cruzi beta-gal in NIH3T3, GalScreen luminescence, 90 h. inhibition, % at 8.35 µM;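 active means mean replicate inhibition above about 95% and at least 55% of replicates individually reaching it, limit read from the data; inconclusive means only one of the two criteria is met; inactive means neither criterion is met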
T cruzi growth-3 – blocks T. cruzi growth in NIH3T3 host cells; shares compounds with T cruzi growth-1; actives 21% (n = 5,600); T. cruzi beta-gal in NIH3T3, GalScreen luminescence, 90 h; inhibition, % at 2.09 µM;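 active means mean inhibition above about 95%, with at least 55% of replicates also reaching it, limit read from the data; inconclusive means meets just one of the two conditions; inactive means meets neither condition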
NIH3T3 tox – kills mouse NIH/3T3 fibroblasts | shares compounds with T cruzi growth-1 | NIH/3T3 viability, CellTiter-Glo ATP luminescence, 90 h | cytotoxicity (signal decrease), % at 8.35 µM | actives 14% (n = 5,600) | AID 651742;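 active means mean signal decrease across replicates above about 35% based on untreated-well scatter, with enough replicates individually passing, limit read from the data; inconclusive means no rule stated though some were filed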
NIH3T3 tox 2 – kills mouse NIH/3T3 fibroblasts. shares compounds with T cruzi growth-1. NIH/3T3 viability, CellTiter-Glo ATP luminescence, 90 h. inhibition, % at 24.9 µM. actives 56% (n = 5,600). AID 651744;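 active means mean loss of cell viability signal at or above a set limit, and enough replicates individually reaching it; inconclusive means meets only the mean limit or only the replicate share; inactive means meets neither condition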
A number is an active result; n = inactive; u = inconclusive; x = not tested or not shown; + = active, no number. The list is not random: actives were taken first. Their share in the collection is about 5.9%.

SMILES | T cruzi growth-1 | KDM4C inh | IDH1 mut inh | Pf Dd2 growth | T cruzi growth-2 | T cruzi growth-3 | NIH3T3 tox | NIH3T3 tox 2
Cc1c(Cl)c(C)c(Cl)c(OCC(=O)Nc2ccccc2N2CCOCC2)c1Cl | x | x | n | x | x | x | x | x
O=C(COc1ccc(Cl)cc1Br)Nc1ccccc1C(=O)Nc1ccccc1 | x | x | n | x | x | x | x | x
C[C@@H]1CN([C@H](C)CO)C(=O)c2cccc(NC(=O)CCCCCC(=O)Nc3ccccc3N)c2O[C@@H]1CN(C)S(C)(=O)=O | x | n | x | n | x | x | x | x
C[C@@H]1CCCCO[C@H](CN(C)S(=O)(=O)c2cccs2)[C@@H](C)CN([C@H](C)CO)C(=O)c2cc(NS(=O)(=O)c3ccc(Cl)cc3)ccc2O1 | n | n | n | n | x | x | x | x
CC=Cc1ccc2n(c1=O)C[C@H]1[C@H](CO)[C@@H](C(=O)NCCCN(C)C)[C@@H]2N1C(=O)c1ccccc1F (mixture of isomers) | + | n | x | x | u | n | n | n
Cc1ccc(S(=O)(=O)Nc2ccc3c(c2)C(=O)N([C@@H](C)CO)C[C@H](C)[C@H](CN(C)Cc2ccc4c(c2)OCO4)OCCCC[C@@H](C)O3)cc1 | n | n | x | n | x | x | x | x
CCC(=O)N1[C@@H]2c3ccc(/C=C/c4ccccc4)c(=O)n3C[C@H]1[C@H](CO)[C@H]2C(=O)N(C)C | n | n | x | n | x | x | x | x
COC(=O)c1ccccc1NC(=O)CSc1ncnc2sc3c(c12)CCC(C)C3 (stereo not drawn) | x | x | n | x | x | x | x | x
C#CCN1C(=O)C(O)(CC(=O)c2ccc(C)o2)c2ccccc21 (stereo not drawn) | x | x | n | x | x | x | x | x
C[C@H]1CN([C@@H](C)CO)C(=O)Cc2cc(NC(=O)c3ccncc3)ccc2O[C@H]1CN(C)Cc1ccc(C(=O)Nc2ccccc2N)cc1 | n | n | x | n | x | x | x | x
Cc1ccc(S(=O)(=O)Nc2ccc3c(c2)C(=O)N([C@@H](C)CO)C[C@@H](C)[C@@H](CN(C)C(=O)NC2CCCCC2)OCCCC[C@@H](C)O3)cc1 | 100.9 | n | n | n | 98.7 | n | n | n
O=C(Nc1ccccc1Cl)N1C[C@H]2[C@@H](c3ccccc31)[C@H](CO)N2Cc1ccccc1 | 100 | n | x | n | n | n | n | n
C[C@H]1CN([C@@H](C)CO)C(=O)c2cc(C#Cc3ccccc3F)cnc2O[C@@H]1CN(C)S(=O)(=O)c1ccccc1 | 128 | n | n | n | 110 | n | 60 | 47
C[C@H](CO)N1C[C@H](C)[C@H](CN(C)C(=O)Cc2ccncc2)Oc2cc(C#CC3CCCC3)ccc2S1(=O)=O | 116 | n | x | n | 109 | n | n | 33
CC(=O)N1CCCCN2[C@@H](CO)[C@@H](c3ccc(-c4ccc(C)cc4)cc3)[C@@H]2C1 | 106.2 | n | x | n | n | n | 35.8 | 66.2
COc1ccc(C#Cc2ccc([C@H]3[C@@H](CO)N4CCCCN(C(=O)Nc5ccccc5F)C[C@@H]34)cc2)cc1 | 139.8 | n | x | n | u | 114.2 | u | 40.1
COc1ccccc1NC(=O)Nc1ccc2c(c1)OC[C@@H](C)N(Cc1ccccc1Cl)C[C@@H](C)[C@H](OC)CN(C)C2=O | 127 | n | n | -97 | 104 | 112 | n | n
O=C(CSc1ncn(-c2ccccc2)n1)Nc1ccc(Cl)cc1 | x | x | n | x | x | x | x | x
COc1ccc(NC(=O)Nc2ccc3c(c2)C(=O)N([C@H](C)CO)C[C@@H](C)[C@H](CN(C)C(=O)NC2CCCCC2)OCCCC[C@@H](C)O3)cc1 | 100 | n | x | n | 107 | n | n | n
Cc1cccc(OCC(=O)Nc2ccccc2C(=O)NC(C)(C)C)c1 | x | x | n | x | x | x | x | x
C[C@@H]1CN([C@@H](C)CO)C(=O)c2cc(NC(=O)Nc3ccccc3)ccc2O[C@@H](C)CCCCO[C@@H]1CN(C)S(=O)(=O)c1ccccc1 | n | n | n | n | x | x | x | x
C[C@@H]1CN([C@@H](C)CO)S(=O)(=O)c2ccc(C#Cc3ccccc3)cc2O[C@H]1CN(C)S(=O)(=O)c1ccccc1F | 124 | n | n | u | 109 | n | 41 | 47
Cc1ccc(-c2ccc3c(c2)O[C@H](CN(C)C(=O)Nc2ccccc2)[C@H](C)CN([C@H](C)CO)S3(=O)=O)cc1 | x | n | n | n | x | x | x | x
Nc1nnc(SCC(=O)Nc2ccc(I)cc2)s1 | x | x | n | x | x | x | x | x
CN1c2ccc(Br)cc2[C@@H]2[C@@H](CCN2S(=O)(=O)c2ccc(F)cc2)[C@H]1CO | n | n | x | n | x | x | x | x
SMILES | T cruzi growth-1 | KDM4C inh | IDH1 mut inh | Pf Dd2 growth | T cruzi growth-2 | T cruzi growth-3 | NIH3T3 tox | NIH3T3 tox 2
COc1ccc(-c2ccc([C@@H]3[C@@H](CO)N(C(=O)c4cccnc4)[C@H]3C#N)cc2)cc1 | 96 | n | x | n | n | n | n | n
COc1ccc(NC(=O)Nc2ccc3c(c2)C(=O)N([C@@H](C)CO)C[C@H](C)[C@H](CN(C)C(=O)NC2CCCCC2)OCCCC[C@H](C)O3)cc1 | u | n | x | n | 110 | n | n | n
COc1cccc(C(Nc2cc(C)ccn2)c2ccc3ccc(C)nc3c2O)c1 (stereo not drawn) | x | x | n | x | x | x | x | x
COc1ccc(S(=O)(=O)N2CCCCN3[C@H](CO)[C@@H](c4ccc(-c5cccnc5)cc4)[C@@H]3C2)cc1 | 109.3 | n | x | n | u | n | n | 36.6
C[C@@H]1CCCCO[C@@H](CN(C)S(=O)(=O)c2ccc(F)cc2)[C@H](C)CN([C@@H](C)CO)C(=O)c2cc(NC(=O)Nc3ccc4c(c3)OCO4)ccc2O1 | n | n | x | n | x | x | x | x
O=S(=O)(c1ccccc1)N1CCCCN2[C@@H](CO)[C@H](c3ccc(-c4ccccc4F)cc3)[C@@H]2C1 | 105 | n | x | n | 104 | n | n | 106
C[C@@H]1CN([C@@H](C)CO)C(=O)c2cccc(NC(=O)Nc3ccc(C(F)(F)F)cc3)c2O[C@H]1CN(C)Cc1ccc(Cl)c(Cl)c1 | 130 | n | n | n | 102 | 116 | 39 | 89
Cc1nc(SCC(=O)c2cc3ccccc3oc2=O)c(C#N)c(C)c1C | x | x | n | x | x | x | x | x
Cc1ccc(NS(=O)(=O)c2cc(C(=O)NCC3CCCO3)ccc2Cl)cc1C (stereo not drawn) | x | x | n | x | x | x | x | x
CCC(=O)N1C[C@H]2[C@@H](c3ccccc31)[C@H](CO)N2C(=O)CC | 104 | n | x | n | n | n | n | n
COc1ccc(N(CC(=O)Nc2ccc(Br)c(Cl)c2)S(C)(=O)=O)cc1Cl | x | x | n | x | x | x | x | x
C[C@H]1CN([C@@H](C)CO)C(=O)c2cc(/C=C/c3ccccc3)cnc2O[C@@H]1CN(C)Cc1ccc2c(c1)OCO2 | 118 | n | n | n | 108 | n | n | 102
C[C@H](CO)N1C[C@H](C)[C@@H](CN(C)C(=O)C2CCCCC2)Oc2cc(C#CC3CC3)ccc2S1(=O)=O | u | n | x | n | 105 | n | n | 43

Screens: PubChem BioAssay, Broad Institute
